Data: ChEMBL document CHEMBL1123585, “Differential effects of N-terminal modifications on the biological potencies of growth hormone releasing factor analogues with varying chain lengths” (1987)

Key:
[1] = target: T1, Growth hormone-releasing hormone receptor (Rattus norvegicus) (UniProt Q02644); assay: In vitro rat pituitary cell growth hormone response was obtained; assay type: functional, cell-based; settings: Pituitary gland cell
T1 sequence (whole entry): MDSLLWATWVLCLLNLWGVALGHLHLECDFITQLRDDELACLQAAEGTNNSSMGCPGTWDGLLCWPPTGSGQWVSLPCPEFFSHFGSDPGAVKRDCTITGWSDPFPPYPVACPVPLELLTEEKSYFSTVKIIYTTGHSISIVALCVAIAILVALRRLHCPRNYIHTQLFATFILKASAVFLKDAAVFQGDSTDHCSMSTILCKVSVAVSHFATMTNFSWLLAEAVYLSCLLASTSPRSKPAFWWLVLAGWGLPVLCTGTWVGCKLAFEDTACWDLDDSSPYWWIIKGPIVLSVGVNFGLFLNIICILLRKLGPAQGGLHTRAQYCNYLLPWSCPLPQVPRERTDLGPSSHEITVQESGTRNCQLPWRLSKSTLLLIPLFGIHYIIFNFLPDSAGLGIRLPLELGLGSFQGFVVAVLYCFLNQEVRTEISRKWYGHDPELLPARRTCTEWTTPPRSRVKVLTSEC

[2] = target: T1, Growth hormone-releasing hormone receptor (Rattus norvegicus); assay: Effect on growth hormone release(GRF) was determined in nembutal-anesthetized rat, at dose of 10 ug/100 g body weight.; assay type: functional
Method in brief: (§1)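 Male Charles River rats (175-275 g), anesthetized with sodium pentobarbital 6 mg/100 g body weight. Six to nine per group. Peptide or saline given subcutaneously in 0.5 mL, 30 min after anesthetic. Jugular vein blood taken 15 min post-injection. Plasma GH measured by radioimmunoassay and reported as ng/mL, mean ± SEM.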

Rattus norvegicus [3] = assay: Effect on growth hormone release(GRF) was determined in nembutal-anesthetized rat, at dose of 4 ug/100 g body weight.; assay type: functional, organism-based; method in brief: as §1
[4] = target: T1, Growth hormone-releasing hormone receptor (Rattus norvegicus); assay: Tested for the potency of growth hormone (GRF) on subcutaneous administration in anesthetized male Charles River rats; assay type: functional, organism-based
Method in brief: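 Pentobarbital-anesthetized male rats (175-275 g), six to nine per group, received two subcutaneous doses of analogue or of reference GRF(1-29)NH2, in 0.5 mL, 30 min after anesthesia. Plasma GH measured by RIA 15 min later. Potency with 95% confidence limits calculated from a four-point assay design by the Pugsley method.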

Rattus norvegicus [5] = assay: Effect on growth hormone release(GRF) was determined in nembutal-anesthetized rat, at dose of 32 ug/100 g body weight.; assay type: functional, organism-based; method in brief: as §1
Rattus norvegicus [6] = assay: Effect on growth hormone release(GRF) was determined in nembutal-anesthetized rat, at dose of 80 ug/100 g body weight.; assay type: functional, organism-based; method in brief: as §1
Rattus norvegicus [7] = assay: Effect on growth hormone release(GRF) was determined in nembutal-anesthetized rat, at dose of 200 ug/100 g body weight.; assay type: functional, organism-based; method in brief: as §1

Potency [1] [%]	Plasma GH release [2] [ng/mL]	Potency [4] [%]	SMILES	Plasma GH release (Rattus norvegicus [3]) [ng/mL]	Plasma GH release (Rattus norvegicus [5]) [ng/mL]	Plasma GH release (Rattus norvegicus [6]) [ng/mL]	Plasma GH release (Rattus norvegicus [7]) [ng/mL]
83	2170	199	CC[C@H](C)[C@H](NC(=O)[C@H](C)NC(=O)[C@@H](CC(=O)O)NC(=O)[C@H](C)NC(=O)[C@@H](N)Cc1ccc(O)cc1)C(=O)N[C@@H](Cc1ccccc1)C(=O)N[C@H](C(=O)N[C@H](CC(N)=O)C(=O)N[C@@H](CO)C(=O)N[C@@H](Cc1ccc(O)cc1)C(=O)N[C@@H](CCCN=C(N)N)C(=O)N[C@@H](CCCCN)C(=O)N[C@H](C(=O)N[C@@H](CC(C)C)C(=O)NCC(=O)N[C@@H](CCC(N)=O)C(=O)N[C@@H](CC(C)C)C(=O)N[C@@H](CO)C(=O)N[C@@H](C)C(=O)N[C@@H](CCCN=C(N)N)C(=O)N[C@@H](CCCCN)C(=O)N[C@@H](CC(C)C)C(=O)N[C@@H](CC(C)C)C(=O)N[C@@H](CCC(N)=O)C(=O)N[C@@H](CC(=O)O)C(=O)N[C@H](C(=O)N[C@@H](CC(C)C)C(N)=O)[C@@H](C)CC)C(C)C)[C@@H](C)O	899	–	–	–
0.004	–	16	CC[C@H](C)[C@H](NC(=O)[C@H](C)NC(=O)[C@H](CC(=O)O)NC(=O)[C@@H](C)NC(=O)[C@@H](N)Cc1ccc(O)cc1)C(=O)N[C@@H](Cc1ccccc1)C(=O)N[C@H](C(=O)N[C@@H](CC(N)=O)C(=O)N[C@@H](CO)C(=O)N[C@@H](Cc1ccc(O)cc1)C(=O)N[C@@H](CCCN=C(N)N)C(=O)N[C@@H](CCCCN)C(=O)N[C@H](C(=O)N[C@@H](CC(C)C)C(=O)NCC(=O)N[C@@H](CCC(N)=O)C(=O)N[C@@H](CC(C)C)C(=O)N[C@@H](CO)C(=O)N[C@@H](C)C(=O)N[C@@H](CCCN=C(N)N)C(=O)N[C@@H](CCCCN)C(=O)N[C@@H](CC(C)C)C(=O)N[C@@H](CC(C)C)C(=O)N[C@@H](CCC(N)=O)C(N)=O)C(C)C)[C@@H](C)O	–	499	1370	–
0.0004	–	7	CC[C@H](C)[C@H](NC(=O)[C@H](C)NC(=O)[C@H](CC(=O)O)NC(=O)[C@@H](C)NC(=O)[C@@H](N)Cc1ccc(O)cc1)C(=O)N[C@@H](Cc1ccccc1)C(=O)N[C@H](C(=O)N[C@@H](CC(N)=O)C(=O)N[C@@H](CO)C(=O)N[C@@H](Cc1ccc(O)cc1)C(=O)N[C@@H](CCCN=C(N)N)C(=O)N[C@@H](CCCCN)C(=O)N[C@H](C(=O)N[C@@H](CC(C)C)C(=O)NCC(=O)N[C@@H](CCC(N)=O)C(=O)N[C@@H](CC(C)C)C(=O)N[C@@H](CO)C(=O)N[C@@H](C)C(=O)N[C@@H](CCCN=C(N)N)C(=O)N[C@@H](CCCCN)C(=O)N[C@@H](CC(C)C)C(=O)N[C@@H](CC(C)C)C(=O)N[C@@H](CCC(N)=O)C(=O)N[C@@H](CC(=O)O)C(=O)N[C@H](C(=O)N[C@@H](CC(C)C)C(N)=O)[C@@H](C)CC)C(C)C)[C@@H](C)O (stereo in doubt; 4)	–	–	742	1500
